The text below walks through data of ChEMBL document CHEMBL3856259, “Evaluation of canthinone alkaloids as cerebral protective agents” (Bioorg Med Chem Lett, 2016).

Series [1] has as its system Meriones unguiculatus. Put plainly: Cerebral protective activity in anesthetized cerebral ischemia-induced Mongolian gerbil hippocampus assessed as protective values on density of surviving neurons in CA1 subfields of hippocampus at 100 mg/kg, po pretreated for 30 mins followed by bilateral ligation-induced ischemia for 5 mins measured on day 1 post 3 days ischemia induction by hematoxylin and eosin staining based microscopic analysis relative to control. In kind it is functional.

The subject of series [2] is Meriones unguiculatus. Put plainly: Cerebral protective activity in cerebral ischemia-induced Mongolian gerbil assessed as passive avoidance test value at 100 mg/kg, po pretreated for 30 mins followed by bilateral ligation-induced ischemia for 5 mins measured on day 1 post 3 days ischemia induction relative to control. It is filed as functional.
Series [3] is described as follows: Toxicity in Mongolian gerbil assessed as locomotion-reducing effect at 30 to 100 mg/kg, po. In kind it is organism-based, Meriones unguiculatus. Particulars: in vivo.
Series [4] in a line: Toxicity in Mongolian gerbil assessed as effect on body temperature at 30 to 100 mg/kg, po. It is filed as organism-based, Meriones unguiculatus. Particulars: in vivo.
Series [5] deals with Meriones unguiculatus. Put plainly: Cerebral protective activity in cerebral ischemia-induced Mongolian gerbil assessed as reduction in neuronal cell death in CA1 subfields of hippocampus at 30 mg/kg, po administered twice at 3 and 6 hrs after cerebral ischemia induction. In kind it is functional, organism-based. Summed up: (§1)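 Gerbils (n = 10) subjected to bilateral carotid ligation ischemia, then given 30 mg/kg orally at 3 h or at 3 h and 6 h after ischemia. Brains perfusion-fixed in 10% neutral formalin and paraffin-embedded. 5-µm coronal sections stained with H&E. Surviving CA1 hippocampal neurons counted (/mm). Mean ± SEM, Student's t-test.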

Series [6] relates to Meriones unguiculatus. Put plainly: Cerebral protective activity against ischemia in Mongolian gerbil assessed as reduction in 45Ca2+ accumulation in brain at 30 mg/kg, po administered after cerebral ischemia induction for 15 mins in presence of 45CaCl2 by autoradiographic analysis.
Series [7] relates to Meriones unguiculatus. Nature of the series: Cerebral protective activity in cerebral ischemia-induced Mongolian gerbil assessed as reduction in neuronal cell death at 30 mg/kg, po administered at 3hrs after cerebral ischemia induction. It is filed as functional, organism-based. Summed up:
as §1

Series [8] is described as follows: Toxicity in Mongolian gerbil assessed as reduction in heart rate at 30 to 100 mg/kg, po. It is filed as organism-based, Meriones unguiculatus. Particulars: in vivo. Summed up: (§2)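 Heart rate and mean systolic blood pressure recorded in gerbils after oral doses of 30 and 100 mg/kg.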
The nature of series [9]: Toxicity in Mongolian gerbil assessed as reduction in systolic blood pressure at 30 to 100 mg/kg, po. In kind it is organism-based, Meriones unguiculatus. Particulars: in vivo. In outline:
as §2

The subject of series [10] is Meriones unguiculatus. Nature of the series: Cerebral protective activity against kainic acid-induced neuronal necrosis in po dosed Mongolian gerbil administered after kainic acid injection. It is filed as functional, organism-based. In outline:
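Male Mongolian gerbils (n = 10), fasted overnight, given atropine (5.0 µg/animal) and pentobarbital anesthesia (40 mg/kg ip). Kainic acid in saline at pH 7.4 (0.2 µL of 1.0 µg/µL) infused stereotaxically into right hippocampal CA3 over 4.0 min. Drug dosed orally after the lesion. Perfusion-fixed 4 days later. Surviving CA1 neuron density (/mm) scored. Mean ± SEM.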

Active and inactive are the calls of the source. No cut-off for these calls is given here.

Turning to `COc1c2n(C)ccc3c-2n(c(=O)c1=O)c1c(Br)cc(Br)cc31`, the figures for the Activity in the series with Meriones unguiculatus [1] and with Meriones unguiculatus [2] were -8.1% and “<=40%”, respectively.

In the case of `Cn1c(=O)cc2c3ccccc3n3c(=O)ccc1c23`, the Activity with Meriones unguiculatus [1] is 10.6%; in the series on Meriones unguiculatus [2], “<=40%”.

In the case of `COc1c2n(C)ccc3c-2n(c(=O)c1=O)c1ccccc31`, the Activity result in [3] is on record as “Non-Toxic”; in series [4], “Non-Toxic”; with Meriones unguiculatus [1], 73.1%; in the series with Meriones unguiculatus [2] it was above 80%; in series [8] it was “Non-Toxic”; in series [9], “Non-Toxic”. Also, the result in the series with Meriones unguiculatus [5], in the series with Meriones unguiculatus [6], in the series on Meriones unguiculatus [7] and in the series with Meriones unguiculatus [10] was Active.

For the compound `CCn1ccc2c3n(c(=O)c(=O)cc1-3)c1ccccc21`, the Activity in the series on Meriones unguiculatus [1] was 92.3%; in the series on Meriones unguiculatus [2], “<=40%”.

`Cc1c2[nH]c3ccccc3c2cc[n+]1[O-]`: the Activity was 14.2% with Meriones unguiculatus [1] and “<=40%” in the series with Meriones unguiculatus [2].

As for `CC[C@@H]1N[C@H](C(=O)O)Cc2c1[nH]c1ccccc21`, the Activity was 10.9% in the series with Meriones unguiculatus [1] and “<=40%” in the series with Meriones unguiculatus [2].

For `C[C@@H]1N[C@H](C(=O)O)Cc2c1[nH]c1ccccc21`, the Activity in the series on Meriones unguiculatus [1] was -13.6%; in the series with Meriones unguiculatus [2] it was “<=40%”.

For the compound `COc1c(O)c(=O)n2c3ccccc3c3cc(O)nc1c32`, the Activity is listed as 26.2% in the series with Meriones unguiculatus [1] and “<=40%” with Meriones unguiculatus [2].

On to `COc1c(OC)c2c3c(cc(=O)n2C)c2ccccc2n3c1=O`, for which the Activity in the series on Meriones unguiculatus [1] is recorded as 24.3%; with Meriones unguiculatus [2] it was “<=40%”.

With `CCc1c2n(C)ccc3c-2n(c(=O)c1=O)c1ccccc31`, the Activity is listed as 26.3% with Meriones unguiculatus [1] and “<=40%” in the series with Meriones unguiculatus [2].

In the case of `Cn1ccc2c3n(c(=O)c(=O)cc1-3)c1ccccc21`, the figures for the Activity in the series with Meriones unguiculatus [1] and in the series on Meriones unguiculatus [2] were 84.6% and above 80%, respectively.

In the case of `COc1c(OC)c2nc(O)cc3c4ccccc4n(c1=O)c23`, the Activity was 2.8% in the series on Meriones unguiculatus [1] and “<=40%” with Meriones unguiculatus [2].

On to `Cn1ccc2c3n(c(=O)c(=O)cc1-3)c1ccc(Br)cc21`, for which the Activity with Meriones unguiculatus [1] is 27.3%; with Meriones unguiculatus [2], “<=40%”.

On to `CCn1ccc2c3n(c(=O)c(=O)c(OC)c1-3)c1ccccc21`, for which the Activity in the series on Meriones unguiculatus [1] is recorded as 46.2%; in the series on Meriones unguiculatus [2], “<=40%”.

Turning to `[O-][n+]1ccc2c(c1)[nH]c1ccccc12`, the figures for the Activity in the series on Meriones unguiculatus [1] and with Meriones unguiculatus [2] were 13.8% and “<=40%”, respectively.

Take `COc1ccc2c3ccn(C)c4cc(=O)c(=O)n(c3-4)c2c1`: the results for the Activity with Meriones unguiculatus [1] and in the series on Meriones unguiculatus [2] were 53.8% and “>=40 - 60%”, respectively.

Consider `COC(=O)c1nccc2c1[nH]c1ccccc12`, for which the Activity in the series on Meriones unguiculatus [1] is recorded as 30.1%; in the series on Meriones unguiculatus [2] it was “<=40%”.

With `COc1c(OC)c2nccc3c4ccccc4n(c1=O)c23` [4,5-DIMETHOXYCANTHIN-6-ONE], the Activity with Meriones unguiculatus [1] was 20.8%; in the series on Meriones unguiculatus [2] it was “<=40%”.

Regarding `COc1c2n(C)ccc3c-2n(c(=O)c1=O)c1ccc(Br)cc31`, the figures for the Activity in the series on Meriones unguiculatus [1] and with Meriones unguiculatus [2] were -0.8% and “<=40%”, respectively.

In the case of `COC(=O)[C@@H]1Cc2c([nH]c3ccccc23)[C@H](C)N1`, the results for the Activity in the series on Meriones unguiculatus [1] and with Meriones unguiculatus [2] were 18.6% and “<=40%”, respectively.

As to `Cn1ccc2c3n(c(=O)c(=O)cc1-3)c1c(Br)cc(Br)cc21`, the values for the Activity in the series on Meriones unguiculatus [1] and in the series on Meriones unguiculatus [2] were 3% and “<=40%”, respectively.

Take `COc1c(O)c(=O)n2c3ccccc3c3ccnc1c32`: the Activity in the series on Meriones unguiculatus [1] was 13.9%; with Meriones unguiculatus [2], “<=40%”.
